Assay results reported in paper PMC11489560 (Molecular Therapy, 2024).

Experiments:
hippocampal slices = assay: Effect of BDNF on LTP in hippocampal slices; parameters: species or system rat; conditions: control conditions (vehicle-exposed slices); BDNF 30 ng/mL
In short: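 Acute hippocampal slices from male Wistar rats (7-10 weeks) recovered at least 60 min in gassed aCSF at 22°C-24°C, then exposed 3 h at room temperature to vehicle (PBS, pH 7.4). BDNF was tested in separate slices from the same rats. LTP magnitude was the normalized change in mean fEPSP slope 50-60 min post-induction versus the 10 min before induction.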

hippocampal synaptosomes = assay: [3H]Glutamate release from hippocampal synaptosomes, effect of BDNF; parameters: species or system rat; conditions: control conditions; BDNF 30 ng/mL
In short: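 Hippocampal slices from male Wistar rats (7-10 weeks) were exposed 3 h to vehicle (PBS), then synaptosomes were isolated via 45% Percoll in KHR. Synaptosomes (1-2 mg/mL protein) equilibrated 5 min at 37°C in oxygenated aCSF and were loaded with [3H]glutamate, then given two K+ depolarizations. Release was expressed as % of total radioactivity per time point, and internal control curves from the same batch were subtracted. The BDNF effect was the integrated S2 peak area above basal tritium release.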

B1: brain-derived neurotrophic factor (protein, UniProt P23560 19-247, looked up)
Neurotrophic factor BDNF …: APMKEANIRGQGGLAYPGVRTHGTLESVNGPKAGSRGLTSLADTFEHVIEELLDEDQKVRPNEENNKDADLYTSRVMLSSQVPLEPPLLFLLEEYKNYLDAANMSMRVRRHSDPARRGELSVCDSISEWVTAADKKTAVDMSGGTVTVLEKVPVSKGQLKQYFYETKCNPMGYTKEGCRGIDKRHWNSQCRTTQSYVRALTMDSKKRIGWRFIRIDTSCVCTLTIKRGR
Hippocampal slices
  LTP magnitude: potentiated
Hippocampal synaptosomes
  K+-evoked glutamate release: potentiated
